Tests used:
[1] = organism: Rattus norvegicus; experiment: Inhibition of conditioned avoidance response in rats, peroral dose; type: functional
[2] = tested on: Mus musculus; experiment: Effective dose required to produce hypothermia in mouse when administered peroral; type: functional
Procedure, shortened: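 Rectal temperature recorded in groups of three CFW mice (21–23 g) at 0.25, 2.5 and 5.0 h after oral compound (water or 0.5% carboxymethylcellulose). Changes in group mean temperature from the initial mean were summed over the three times. Hypothermia was taken as a summed mean fall >4 °C.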

[3] = tested on: Mus musculus; experiment: Effective dose required to evoke catalepsy in mouse when administered perorally; type: functional
Procedure, shortened: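 CFW mice (21–23 g), groups of three, oral dosing in water or 0.5% carboxymethylcellulose. Scored at 0.25, 2.5 and 5.0 h for holding one hind limb on a 2 cm rubber bung and staying on a vertical grid. EDmin is the dose below which no catalepsy occurred at any time.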

[4] = tested on: Rattus norvegicus; experiment: Effective dose against muscular in coordination in rats determined by rotarod test when administered peroral; type: functional
Procedure, shortened: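 Male Olac Wistar rats (140–150 g), fed and watered ad libitum, groups of five; compound in distilled water or 0.5% carboxymethylcellulose given orally. Tested at 1 and 2 h on horizontal rod rotating at 2 rpm (32 mm diameter), time on rod recorded up to 30 s.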

[5] = target: T1, D(2) dopamine receptor (Bos taurus, UniProt P20288); experiment: Inhibitory activity against dopamine receptor D2 in calf caudate tissue using [3H]spiperone
T1 sequence (P20288 whole entry): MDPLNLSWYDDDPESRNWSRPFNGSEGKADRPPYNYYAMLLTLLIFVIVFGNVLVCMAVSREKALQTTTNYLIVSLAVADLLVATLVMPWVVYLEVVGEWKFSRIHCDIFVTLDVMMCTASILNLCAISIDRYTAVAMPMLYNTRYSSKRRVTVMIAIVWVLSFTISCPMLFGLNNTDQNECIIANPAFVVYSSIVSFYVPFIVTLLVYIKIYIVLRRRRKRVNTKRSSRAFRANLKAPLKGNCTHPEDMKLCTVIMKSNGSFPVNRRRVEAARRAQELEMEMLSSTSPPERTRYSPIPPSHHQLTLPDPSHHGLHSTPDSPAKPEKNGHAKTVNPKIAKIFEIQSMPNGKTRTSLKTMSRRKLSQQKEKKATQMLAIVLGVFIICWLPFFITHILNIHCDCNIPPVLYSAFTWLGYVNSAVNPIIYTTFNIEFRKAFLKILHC

[6] = tested on: Rattus norvegicus; experiment: Effective dose against muscular incoordination in rats determined by rotarod test when administered perorally; type: functional
Procedure, shortened: (§1)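 Male Olac Wistar rats (140–150 g), fed and watered ad libitum, in groups of five, dosed orally (water solution or 0.5% carboxymethylcellulose suspension). Tested at 1 and 2 h on a horizontal rod rotating at 2 rpm, 32 mm diameter, with a 30 s cutoff.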

[7] = target: Muscarinic acetylcholine receptor; experiment: Inhibitory activity against muscarinic cholinergic receptors in male olac rat brain, using [3H]QNB as the radioligand
[8] = tested on: Rattus norvegicus; experiment: Effective dose against muscular incoordination in rats determined by rotarod test when administered peroral; type: functional; procedure, shortened: as §1
[9] = target: T1, D(2) dopamine receptor; experiment: Inhibitory activity against Dopamine receptor D2 in calf caudate tissue, using [3H]spiperone as the radioligand
[10] = target: Muscarinic acetylcholine receptor; experiment: Inhibitory activity against Muscarinic acetylcholine receptor in male olac rat brain, using [3H]-QNB as the radioligand
[11] = target: T1, D(2) dopamine receptor; experiment: Inhibitory activity Dopamine receptor D2 in calf caudate tissue, using [3H]spiperone as the radioligand

SMILES	EDmin [1]	EDmin [2]	EDmin [3]	EDmin [4]	IC50 [5]	EDmin [6]	IC50 [7]	EDmin [8]	IC50 [9]	IC50 [10]	IC50 [11]
CN1CCN(C2=Nc3cc(Cl)ccc3Nc3ccccc32)CC1 [CLOZAPINE]	30 mg/kg	50 mg/kg	100 mg/kg	40 mg/kg	–	–	–	–	–	–	–
CN1CCN(C2=Nc3ccccc3Nc3nn(C)nc32)CC1	5 mg/kg	25 mg/kg	25 mg/kg	–	1420 nM	>50 mg/kg	> 1000 nM	–	–	–	–
CN1CCN(C2=Nc3cc(F)ccc3Nc3c2ncn3C2CCCCC2)CC1	>50 mg/kg	200 mg/kg	>400 mg/kg	–	> 10000 nM	–	> 100000 nM	>50 mg/kg	–	–	–
CCn1cnc2c1Nc1ccc(F)cc1N=C2N1CCN(C)CC1	>50 mg/kg	>200 mg/kg	>200 mg/kg	–	> 10000 nM	–	61000 nM	>50 mg/kg	–	–	–
CN1CCN(C2=Nc3ccccc3Nc3ncccc32)CC1	–	100 mg/kg	–	–	–	–	–	–	> 10000 nM	–	–
CN1CCN(C2=Nc3cc(C(F)(F)F)ccc3Nc3nn(C)nc32)CC1	>25 mg/kg	50 mg/kg	50 mg/kg	–	–	–	–	25 mg/kg	1100 nM	> 1000 nM	–
CN1CCN(C2=Nc3cc(Cl)ccc3Nc3nn(C)nc32)CC1	4 mg/kg	6 mg/kg	12.5 mg/kg	–	–	–	–	>10 mg/kg	210 nM	2600 nM	–
CCn1nc2c(n1)C(N1CCN(C)CC1)=Nc1cc(F)ccc1N2	5 mg/kg	12.5 mg/kg	12.5 mg/kg	–	180 nM	–	> 1000 nM	10 mg/kg	–	–	–
CN1CCN(C2=Nc3cc(Cl)c(Cl)cc3Nc3nn(C)nc32)CC1	>20 mg/kg	50 mg/kg	100 mg/kg	–	–	–	–	>50 mg/kg	2300 nM	> 1000 nM	–
CN1CCN(C2=Nc3cc(Cl)c(Cl)cc3Nc3ncccc32)CC1	–	100 mg/kg	50 mg/kg	–	–	–	–	–	9200 nM	–	–
Cc1cc2c(s1)Nc1ccc(F)cc1N=C2N1CCN(C)CC1 [FLUMEZAPINE]	5 mg/kg	1.6 mg/kg	6.25 mg/kg	–	–	–	80 nM	10 mg/kg	–	–	–
Cc1nc2c(n1C)C(N1CCN(C)CC1)=Nc1cc(F)ccc1N2	>50 mg/kg	50 mg/kg	>200 mg/kg	–	> 10000 nM	–	> 1000 nM	>50 mg/kg	–	–	–
CCn1nc2c(n1)C(N1CCN(C)CC1)=Nc1cc(Cl)ccc1N2	5 mg/kg	12.5 mg/kg	12.5 mg/kg	–	67 nM	–	2400 nM	>5 mg/kg	–	–	–
CN1CCN(C2=Nc3cc(F)ccc3Nc3nn(C)nc32)CC1	5 mg/kg	12.5 mg/kg	25 mg/kg	–	–	20 mg/kg	–	–	840 nM	> 1000 nM	–
CN1CCN(C2=Nc3cc(Br)ccc3Nc3nn(C)nc32)CC1	5 mg/kg	12.5 mg/kg	12.5 mg/kg	–	–	–	–	5 mg/kg	–	4000 nM	300 nM
CN1CCN(C2=Nc3cc(F)ccc3Nc3c2ncn3C)CC1	>50 mg/kg	>400 mg/kg	>400 mg/kg	–	> 100000 nM	–	122000 nM	>50 mg/kg	–	–	–
CN1CCN(C2=Nc3cc(F)ccc3Nc3ncn(C)c32)CC1	>20 mg/kg	25 mg/kg	100 mg/kg	–	> 10000 nM	–	> 1000 nM	40 mg/kg	–	–	–
CN1CCN(C2=Nc3ccccc3Nc3c2nnn3C)CC1	>50 mg/kg	–	–	–	–	–	–	–	> 10000 nM	–	–

Reference: ChEMBL document CHEMBL1124358, “Synthesis and pharmacological evaluation of CNS activities of [1,2,3]triazolo[4,5-b][1,5]-, imidazolo[4,5-b][1,5]-, and pyrido[2,3-b][1,5]benzodiazepines. 10-Piperazinyl-4H-1,2,3-triazolo[4,5-b][1,5]benzodiazepines with neuroleptic activity” (J Med Chem, 1989)
